Columns and labels:
[1] = target: T1, Peroxisome proliferator-activated receptor alpha (Homo sapiens, UniProt Q07869); assay: Agonist activity at human PPARalpha expressed in CV1 cells by transactivation assay; assay type: functional, cell-based, CV-1
T1 sequence (Q07869 whole entry): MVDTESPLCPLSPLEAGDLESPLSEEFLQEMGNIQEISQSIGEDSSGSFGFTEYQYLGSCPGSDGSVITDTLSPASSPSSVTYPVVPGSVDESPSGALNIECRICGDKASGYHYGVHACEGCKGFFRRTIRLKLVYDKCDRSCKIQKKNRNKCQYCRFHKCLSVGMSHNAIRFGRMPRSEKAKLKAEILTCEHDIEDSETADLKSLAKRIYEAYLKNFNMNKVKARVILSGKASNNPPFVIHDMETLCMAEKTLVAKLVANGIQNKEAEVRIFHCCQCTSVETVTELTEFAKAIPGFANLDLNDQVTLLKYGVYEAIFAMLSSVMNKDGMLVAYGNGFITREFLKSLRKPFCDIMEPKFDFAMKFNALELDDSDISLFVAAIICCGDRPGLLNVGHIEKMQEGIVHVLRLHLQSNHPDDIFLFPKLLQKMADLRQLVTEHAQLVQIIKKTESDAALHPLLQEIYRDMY

[2] = target: T2, Peroxisome proliferator-activated receptor gamma (Homo sapiens, UniProt P37231); assay: Agonist activity at human PPARgamma expressed in CV1 cells by transactivation assay; assay type: functional, cell-based, CV-1
T2 sequence (P37231 whole entry): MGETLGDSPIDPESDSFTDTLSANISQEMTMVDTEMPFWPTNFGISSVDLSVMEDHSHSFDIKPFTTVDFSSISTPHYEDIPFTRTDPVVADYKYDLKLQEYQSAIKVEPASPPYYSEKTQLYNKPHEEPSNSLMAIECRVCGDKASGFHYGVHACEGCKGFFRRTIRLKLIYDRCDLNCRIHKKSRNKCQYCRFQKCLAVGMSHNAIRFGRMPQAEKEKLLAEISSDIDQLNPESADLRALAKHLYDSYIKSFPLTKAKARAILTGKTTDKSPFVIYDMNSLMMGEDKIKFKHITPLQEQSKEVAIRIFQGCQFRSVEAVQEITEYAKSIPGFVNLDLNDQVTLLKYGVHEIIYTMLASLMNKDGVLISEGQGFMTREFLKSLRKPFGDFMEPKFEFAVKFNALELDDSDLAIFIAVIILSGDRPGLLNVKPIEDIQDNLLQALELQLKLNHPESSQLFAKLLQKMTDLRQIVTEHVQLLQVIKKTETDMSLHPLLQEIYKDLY

[3] = target: T3, Peroxisome proliferator-activated receptor delta (Homo sapiens) (UniProt Q03181); assay: Agonist activity at human PPARdelta expressed in CV1 cells at 10 uM by transactivation assay; assay type: functional, cell-based; settings: CV-1
T3 sequence (whole entry): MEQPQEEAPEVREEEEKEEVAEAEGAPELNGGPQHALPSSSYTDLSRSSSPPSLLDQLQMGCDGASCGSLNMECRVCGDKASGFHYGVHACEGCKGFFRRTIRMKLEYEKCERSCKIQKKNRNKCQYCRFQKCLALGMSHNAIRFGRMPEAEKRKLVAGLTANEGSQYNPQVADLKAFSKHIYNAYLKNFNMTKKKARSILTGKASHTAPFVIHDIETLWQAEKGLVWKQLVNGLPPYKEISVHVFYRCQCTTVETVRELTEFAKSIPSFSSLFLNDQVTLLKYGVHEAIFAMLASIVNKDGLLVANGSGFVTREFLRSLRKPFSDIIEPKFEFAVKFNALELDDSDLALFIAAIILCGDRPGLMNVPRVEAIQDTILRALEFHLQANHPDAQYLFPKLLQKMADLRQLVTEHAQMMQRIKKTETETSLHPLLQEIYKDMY
Outline: (§1)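 Human full-length PPAR subtype (pSG5) cotransfected into CV-1 cells with a PPRE (rat acyl-CoA oxidase, ×3)–TK firefly luciferase reporter and a Renilla TK control. Cells were cultured in DMEM/10% FBS at 37 °C under 5% CO2, then exposed to compound at 10 µM (0.1% DMSO final) for 48 h. The dual-luciferase read-out is given as a percentage of the positive control's maximum activity (n = 2).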

[4] = target: T4, Peroxisome proliferator-activated receptor gamma (Homo sapiens) (UniProt P37231); assay: Agonist activity at human PPARgamma expressed in CV1 cells at 10 uM by transactivation assay; assay type: functional, cell-based; settings: CV-1; outline: as §1
T4 sequence (whole entry): T2 sequence (P37231 whole entry)

[5] = target: T5, Peroxisome proliferator-activated receptor delta (Homo sapiens, UniProt Q03181); assay: Agonist activity at human PPARdelta expressed in CV1 cells by transactivation assay; assay type: functional, cell-based, CV-1
T5 sequence (Q03181 whole entry): T3 sequence (whole entry)

[6] = target: T6, Peroxisome proliferator-activated receptor alpha (Mus musculus, UniProt P23204); assay: Agonist activity at mouse PPARalpha expressed in CV1 cells by transactivation assay; assay type: functional, cell-based, CV-1
T6 sequence (P23204 whole entry): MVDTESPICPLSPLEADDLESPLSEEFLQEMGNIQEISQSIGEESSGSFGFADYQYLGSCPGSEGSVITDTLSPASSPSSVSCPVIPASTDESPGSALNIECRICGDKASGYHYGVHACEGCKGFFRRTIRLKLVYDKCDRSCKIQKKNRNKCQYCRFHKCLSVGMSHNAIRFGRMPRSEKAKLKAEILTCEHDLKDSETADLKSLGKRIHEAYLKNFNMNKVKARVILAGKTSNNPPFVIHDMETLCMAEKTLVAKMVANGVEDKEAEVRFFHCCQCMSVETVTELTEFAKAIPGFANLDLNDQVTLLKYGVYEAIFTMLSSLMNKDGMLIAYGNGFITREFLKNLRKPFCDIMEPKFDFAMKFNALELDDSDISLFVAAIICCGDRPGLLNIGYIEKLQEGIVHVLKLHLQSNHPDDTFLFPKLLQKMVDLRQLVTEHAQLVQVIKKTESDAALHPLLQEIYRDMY

[7] = system: Mus musculus; assay: Hypoglycemic effect on diabetic KK-Ay mouse assessed as reduction of plasma glucose level at 1 mg/kg/day, po after 4 days; assay type: functional; parameters: scale not given: the % may be the effect or the level left
Outline: (§2)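 Male KK-Ay mice, 10 weeks old and fed chow ad libitum, were dosed orally once daily for 4 days (n = 5) with suspensions in 0.5% methylcellulose. On the day after the last dose, nonfasted tail-vein plasma was assayed enzymatically for TG and glucose. Vena cava plasma taken under pentobarbital had lipoprotein cholesterol measured by HPLC with on-line enzymatic detection. Values are % change of the group mean from vehicle controls.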

[8] = system: Mus musculus; assay: Hypolipidemic effect on diabetic KK-Ay mouse assessed as reduction of plasma VLDL cholesterol level at 1 mg/kg/day, po after 4 days; assay type: functional; parameters: scale not given: the % may be the effect or the level left; outline: as §2
[9] = system: Mus musculus; assay: Hypolipidemic effect on diabetic KK-Ay mouse assessed as increase in plasma HDL cholesterol level at 1 mg/kg/day, po after 4 days; assay type: functional; outline: as §2
[10] = target: T7, Peroxisome proliferator-activated receptor gamma (Mus musculus) (UniProt P37238); assay: Agonist activity at mouse PPARgamma expressed in CV1 cells at 10 uM by transactivation assay; assay type: functional, cell-based; settings: CV-1
T7 sequence (whole entry): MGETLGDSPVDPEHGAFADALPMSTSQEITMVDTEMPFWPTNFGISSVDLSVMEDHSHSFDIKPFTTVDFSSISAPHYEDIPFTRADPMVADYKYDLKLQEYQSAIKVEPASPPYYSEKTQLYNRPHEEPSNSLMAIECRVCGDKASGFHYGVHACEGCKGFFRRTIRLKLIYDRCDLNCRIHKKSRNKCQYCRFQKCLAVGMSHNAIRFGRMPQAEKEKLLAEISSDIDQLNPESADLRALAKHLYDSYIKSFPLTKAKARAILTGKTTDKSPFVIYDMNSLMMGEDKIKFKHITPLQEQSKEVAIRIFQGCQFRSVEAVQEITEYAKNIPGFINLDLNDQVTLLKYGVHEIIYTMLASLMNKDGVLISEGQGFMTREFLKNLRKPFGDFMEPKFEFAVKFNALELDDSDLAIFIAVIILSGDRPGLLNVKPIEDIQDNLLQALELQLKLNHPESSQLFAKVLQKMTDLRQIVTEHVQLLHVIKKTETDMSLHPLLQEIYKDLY

[11] = system: Mus musculus; assay: Hypolipidemic effect on diabetic KK-Ay mouse assessed as reduction of plasma triglyceride level at 1 mg/kg/day, po after 4 days; assay type: functional; parameters: scale not given: the % may be the effect or the level left; outline: as §2
[12] = Selectivity for mouse PPARalpha over human PPARalpha
[13] = species: Homo sapiens; assay: Selectivity for human PPARalpha over human PPARgamma
[14] = target: T8, Peroxisome proliferator-activated receptor alpha (Homo sapiens) (UniProt Q07869); assay: Agonist activity at human PPARalpha expressed in CV1 cells at 10 uM by transactivation assay; assay type: functional, cell-based; settings: CV-1; outline: as §1
T8 sequence (whole entry): T1 sequence (Q07869 whole entry)

SMILES	EC50 [1]	EC50 [2]	Activity [3]	Activity [4]	further results
Cc1ccc(-c2nc(CCCC[C@H]3CO[C@@](C)(C(=O)O)OC3)c(C)o2)cc1		9600 nM	7%	31%	EC50 [5]: > 100000 nM; EC50 [6]: 30 nM; Activity [7]: -21%; Activity [8]: -50%; Activity [9]: 34%; Activity [10]: 45%; Activity [11]: -71%
Cc1ccc(-c2nc(CCCC[C@H]3CO[C@@](C)(C(=O)O)OC3)c(C)o2)cc1C	3 nM		0%	42%	EC50 [6]: 30 nM; Activity [7]: -32%; Activity [8]: -92%; Activity [9]: 21%; Activity [10]: 42%; Selectivity ratio [12]: 10; Activity [11]: -89%
CCc1ccc(-c2nc(CCCC[C@H]3CO[C@@](C)(C(=O)O)OC3)c(C)o2)cc1	10 nM	3000 nM	0%		Selectivity ratio [13]: 300
Cc1ccc(-c2nc(CCCC[C@H]3CO[C@@](C)(C(=O)O)OC3)c(C)n2C)cc1			0%	0%	Activity [14]: 6%
CCc1oc(-c2ccc(C)cc2)nc1CCCC[C@H]1CO[C@@](C)(C(=O)O)OC1	30 nM	10000 nM	3%		

Further lines, with some results ahead:

EC50 [1]	EC50 [2]	Activity [3]	Activity [4]	SMILES	further results
300 nM	3000 nM	24%		Cc1ccc(-c2nc(CCCC[C@H]3CO[C@@](C)(C(=O)O)OC3)c(C(F)(F)F)o2)cc1	
30 nM		16%	35%	Cc1ccc(-c2nc(CCCC[C@H]3CO[C@@](C)(C(=O)O)OC3)c(C)o2)c(C)c1	
30 nM		34%	41%	Cc1oc(-c2ccc(C(F)(F)F)cc2)nc1CCCC[C@H]1CO[C@@](C)(C(=O)O)OC1	
30 nM		16%	34%	Cc1cccc(-c2nc(CCCC[C@H]3CO[C@@](C)(C(=O)O)OC3)c(C)o2)c1	

Source: ChEMBL document CHEMBL1143171, “Structure-activity studies on 1,3-dioxane-2-carboxylic acid derivatives, a novel class of subtype-selective peroxisome proliferator-activated receptor alpha (PPARalpha) agonists” (Bioorg Med Chem, 2008)
